Source: ChEMBL document CHEMBL1926569, “Novel (E)-1-(4-methyl-2-(alkylamino)thiazol-5-yl)-3-arylprop-2-en-1-ones as potent antimicrobial agents” (2011)
Values after ≈ are worked out from the molar mass of the structure shown.

Columns and labels:
Staphylococcus aureus [1] = test: Antibacterial activity against Staphylococcus aureus ATCC 6538 after 24 hrs by microdilution method; format: functional; conditions: ATCC 6538, 24 h
Method in brief: (§1)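 Broth microdilution in 96-well plates. Bacterial suspensions were adjusted in sterile saline to 1.0 × 10⁵ CFU/ml, prepared daily and kept at 4 °C. Compound was added to LB broth with 1.0 × 10⁴ CFU per well and shaken at 160 rpm for 24 h at […] (so in the source). MIC is the lowest concentration with no visible growth under a binocular microscope. OD655 was also read. Duplicate, repeated three times.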

Bacillus cereus [2] = test: Antibacterial activity against clinical isolate of Bacillus cereus after 24 hrs by microdilution method; format: functional; method in brief: as §1
Micrococcus flavus [3] = test: Antibacterial activity against Micrococcus flavus ATCC 10240 after 24 hrs by microdilution method; format: functional; conditions: ATCC 10240, 24 h; method in brief: as §1
Listeria monocytogenes [4] = test: Antibacterial activity against Listeria monocytogenes NCTC 7973 after 24 hrs by microdilution method; format: functional; conditions: NCTC 7973, 24 h; method in brief: as §1
Pseudomonas aeruginosa [5] = test: Antibacterial activity against Pseudomonas aeruginosa ATCC 27853 after 24 hrs by microdilution method; format: functional; conditions: ATCC 27853, 24 h; method in brief: as §1
Salmonella typhimurium [6] = test: Antibacterial activity against Salmonella Typhimurium ATCC 13311 after 24 hrs by microdilution method; format: functional, Salmonella enterica subsp. enterica serovar Typhimurium; conditions: Salmonella enterica, ATCC 13311, 24 h; method in brief: as §1
Escherichia coli [7] = test: Antibacterial activity against Escherichia coli ATCC 35210 after 24 hrs by microdilution method; format: functional; conditions: ATCC 35210, 24 h; method in brief: as §1
Enterococcus faecalis [8] = test: Antibacterial activity against Enterococcus faecalis isolated from human after 24 hrs by microdilution method; format: functional; method in brief: as §1
Staphylococcus aureus [9] = test: Antibacterial activity against Staphylococcus aureus ATCC 6538 incubated for 24 hrs followed by serial sub-cultivation for 24 hrs by microdilution method; format: functional; conditions: ATCC 6538, 24 h
Method in brief: (§2)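 MBC: after the 24 h LB broth microdilution (1.0 × 10⁴ CFU per well, 160 rpm), wells were serially sub-cultured into fresh broth plates and incubated a further 24 h. MBC is the lowest concentration with no visible growth, taken as 99.5% killing of the original inoculum. Duplicate, repeated three times.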

Bacillus cereus [10] = test: Antibacterial activity against clinical isolate of Bacillus cereus incubated for 24 hrs followed by serial sub-cultivation for 24 hrs by microdilution; format: functional; method in brief: as §2
Micrococcus flavus [11] = test: Antibacterial activity against Micrococcus flavus ATCC 10240 incubated for 24 hrs followed by serial sub-cultivation for 24 hrs by microdilution; format: functional; conditions: ATCC 10240, 24 h; method in brief: as §2
Listeria monocytogenes [12] = test: Antibacterial activity against Listeria monocytogenes NCTC 7973 incubated for 24 hrs followed by serial sub-cultivation for 24 hrs by microdilution; format: functional; conditions: NCTC 7973, 24 h; method in brief: as §2
Pseudomonas aeruginosa [13] = test: Antibacterial activity against Pseudomonas aeruginosa ATCC 27853 incubated for 24 hrs followed by serial sub-cultivation for 24 hrs by microdilution; format: functional; conditions: ATCC 27853, 24 h; method in brief: as §2
Salmonella typhimurium [14] = test: Antibacterial activity against Salmonella Typhimurium ATCC 13311 incubated for 24 hrs followed by serial sub-cultivation for 24 hrs by microdilution; format: functional, Salmonella enterica subsp. enterica serovar Typhimurium; conditions: Salmonella enterica, ATCC 13311, 24 h; method in brief: as §2
Escherichia coli [15] = test: Antibacterial activity against Escherichia coli ATCC 35210 incubated for 24 hrs followed by serial sub-cultivation for 24 hrs by microdilution; format: functional; conditions: ATCC 35210, 24 h; method in brief: as §2
Enterococcus faecalis [16] = test: Antibacterial activity against Enterococcus faecalis isolated from human incubated for 24 hrs followed by serial sub-cultivation for 24 hrs by microdilution; format: functional; method in brief: as §2
Aspergillus ochraceus [17] = test: Antifungal activity against Aspergillus ochraceus ATCC 12066 after 72 hrs by serial dilution technique; format: functional; conditions: ATCC 12066, 72 h
Method in brief: (§3)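 Modified microdilution in 96-well plates. Fungi were kept on malt agar at 4 °C. Spores were washed off in sterile 0.85% saline with 0.1% Tween 80. Compounds were dissolved at 1 mg/ml in 5% DMSO with 0.1% Tween 80 and added to malt broth with inoculum. Plates were shaken at 160 rpm for 72 h at 28 °C. Duplicate, repeated three times.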

Aspergillus niger [18] = test: Antifungal activity against Aspergillus niger ATCC 6275 after 72 hrs by serial dilution technique; format: functional; conditions: ATCC 6275, 72 h; method in brief: as §3
Aspergillus flavus [19] = test: Antifungal activity against Aspergillus flavus ATCC 9643 after 72 hrs by serial dilution technique; format: functional; conditions: ATCC 9643, 72 h; method in brief: as §3
Talaromyces funiculosus [20] = test: Antifungal activity against Penicillium funiculosum ATCC 36839 after 72 hrs by serial dilution technique; format: functional; conditions: ATCC 36839, 72 h; method in brief: as §3
Penicillium ochrochloron [21] = test: Antifungal activity against Penicillium ochrochloron ATCC 9112 after 72 hrs by serial dilution technique; format: functional; conditions: ATCC 9112, 72 h; method in brief: as §3
Trichoderma viride [22] = test: Antifungal activity against Trichoderma viride IAM 5061 after 72 hrs by serial dilution technique; format: functional; conditions: IAM 5061, 72 h; method in brief: as §3
Candida albicans [23] = test: Antifungal activity against Candida albicans isolated from human after 72 hrs by serial dilution technique; format: functional; method in brief: as §3
Aspergillus ochraceus [24] = test: Antifungal activity against Aspergillus ochraceus ATCC 12066 incubated for 72 hrs followed by serial sub-cultivation for 72 hrs by serial dilution technique; format: functional; conditions: ATCC 12066, 72 h
Method in brief: (§4)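 MFC: material from 72 h malt broth microdilution wells was serially sub-cultured into fresh broth plates and incubated a further 72 h at 28 °C. Fungicidal concentration is taken from growth after sub-culture. Duplicate, repeated three times.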

Aspergillus fumigatus [25] = test: Antifungal activity against Aspergillus fumigatus isolated from human incubated for 72 hrs followed by serial sub-cultivation for 72 hrs by serial dilution technique; format: functional; method in brief: as §4
Aspergillus niger [26] = test: Antifungal activity against Aspergillus niger ATCC 6275 incubated for 72 hrs followed by serial sub-cultivation for 72 hrs by serial dilution technique; format: functional; conditions: ATCC 6275, 72 h; method in brief: as §4
Aspergillus flavus [27] = test: Antifungal activity against Aspergillus flavus ATCC 9643 incubated for 72 hrs followed by serial sub-cultivation for 72 hrs by serial dilution technique; format: functional; conditions: ATCC 9643, 72 h; method in brief: as §4
Talaromyces funiculosus [28] = test: Antifungal activity against Penicillium funiculosum ATCC 36839 incubated for 72 hrs followed by serial sub-cultivation for 72 hrs by serial dilution technique; format: functional; conditions: ATCC 36839, 72 h; method in brief: as §4
Penicillium ochrochloron [29] = test: Antifungal activity against Penicillium ochrochloron ATCC 9112 incubated for 72 hrs followed by serial sub-cultivation for 72 hrs by serial dilution technique; format: functional; conditions: ATCC 9112, 72 h; method in brief: as §4
Trichoderma viride [30] = test: Antifungal activity against Trichoderma viride IAM 5061 incubated for 72 hrs followed by serial sub-cultivation for 72 hrs by serial dilution technique; format: functional; conditions: IAM 5061, 72 h; method in brief: as §4
Candida albicans [31] = test: Antifungal activity against Candida albicans isolated from human incubated for 72 hrs followed by serial sub-cultivation for 72 hrs by serial dilution technique; format: functional; method in brief: as §4
Pseudomonas aeruginosa [32] = test: Ratio of ampicillin MIC to compound MIC for Pseudomonas aeruginosa ATCC 27853; format: functional
Aspergillus ochraceus [33] = test: Ratio of bifonazole to compound for Aspergillus ochraceus ATCC 12066; format: functional
Aspergillus niger [34] = test: Ratio of bifonazole to compound for Aspergillus niger ATCC 6275; format: functional
Talaromyces funiculosus [35] = test: Ratio of bifonazole to compound for Penicillium funiculosum ATCC 36839; format: functional
Penicillium ochrochloron [36] = test: Ratio of bifonazole to compound for Penicillium ochrochloron ATCC 9112; format: functional
Trichoderma viride [37] = test: Ratio of bifonazole to compound for Trichoderma viride IAM 5061; format: functional
Candida albicans [38] = test: Ratio of bifonazole to compound for Candida albicans isolated from human; format: functional
Aspergillus ochraceus [39] = test: Ratio of ketoconazole to compound for Aspergillus ochraceus ATCC 12066; format: functional
Aspergillus fumigatus [40] = test: Ratio of ketoconazole to compound for Aspergillus fumigatus isolated from human; format: functional
Penicillium ochrochloron [41] = test: Ratio of ketoconazole to compound for Penicillium ochrochloron ATCC 9112; format: functional
Candida albicans [42] = test: Ratio of ketoconazole to compound for Candida albicans isolated from human; format: functional
Aspergillus ochraceus [43] = test: Antifungal activity against Aspergillus ochraceus after 72 hrs by serial dilution technique

MIC (Staphylococcus aureus [1]): 73.5 µM (≈ 20 µg/mL)
MIC (Bacillus cereus [2]): 73.5 µM (≈ 20 µg/mL)
MIC (Micrococcus flavus [3]): 91.9 µM (≈ 25 µg/mL)
MIC (Listeria monocytogenes [4]): 110 µM (≈ 30 µg/mL)
MIC (Pseudomonas aeruginosa [5]): 73.5 µM (≈ 20 µg/mL)
MIC (Salmonella typhimurium [6]): 36.8 µM (≈ 10 µg/mL)
MIC (Escherichia coli [7]): 73.5 µM (≈ 20 µg/mL)
MIC (Enterococcus faecalis [8]): 55.1 µM (≈ 15 µg/mL)
MIC (Aspergillus ochraceus [17]): 73.5 µM (≈ 20 µg/mL)
MIC (Aspergillus niger [18]): 55.1 µM (≈ 15 µg/mL)
MIC (Aspergillus flavus [19]): 73.5 µM (≈ 20 µg/mL)
MIC (Talaromyces funiculosus [20]): 36.8 µM (≈ 10 µg/mL)
MIC (Penicillium ochrochloron [21]): 36.8 µM (≈ 10 µg/mL)
MIC (Trichoderma viride [22]): 36.8 µM (≈ 10 µg/mL)
MIC (Candida albicans [23]): 36.8 µM (≈ 10 µg/mL)
MIC (Aspergillus ochraceus [43]): 36.8 µM (≈ 10 µg/mL)
Structure (SMILES): CCNc1nc(C)c(C(=O)/C=C/c2ccccc2)s1
MBC (Staphylococcus aureus [9]): 110 µM (≈ 30 µg/mL)
MBC (Bacillus cereus [10]): 73.5 µM (≈ 20 µg/mL)
MBC (Micrococcus flavus [11]): 110 µM (≈ 30 µg/mL)
MBC (Listeria monocytogenes [12]): 110 µM (≈ 30 µg/mL)
MBC (Pseudomonas aeruginosa [13]): 73.5 µM (≈ 20 µg/mL)
MBC (Salmonella typhimurium [14]): 91.9 µM (≈ 25 µg/mL)
MBC (Escherichia coli [15]): 110 µM (≈ 30 µg/mL)
MBC (Enterococcus faecalis [16]): 73.5 µM (≈ 20 µg/mL)
MFC (Aspergillus ochraceus [24]): 91.9 µM (≈ 25 µg/mL)
MFC (Aspergillus fumigatus [25]): 73.5 µM (≈ 20 µg/mL)
MFC (Aspergillus niger [26]): 73.5 µM (≈ 20 µg/mL)
MFC (Aspergillus flavus [27]): 91.9 µM (≈ 25 µg/mL)
MFC (Talaromyces funiculosus [28]): 73.5 µM (≈ 20 µg/mL)
MFC (Penicillium ochrochloron [29]): 73.5 µM (≈ 20 µg/mL)
MFC (Trichoderma viride [30]): 73.5 µM (≈ 20 µg/mL)
MFC (Candida albicans [31]): 73.5 µM (≈ 20 µg/mL)
Ratio (Pseudomonas aeruginosa [32]): 10
Ratio (Aspergillus ochraceus [33]): 10
Ratio (Aspergillus niger [34]): 10
Ratio (Talaromyces funiculosus [35]): 10
Ratio (Penicillium ochrochloron [36]): 10
Ratio (Trichoderma viride [37]): 10
Ratio (Candida albicans [38]): 10
Ratio (Aspergillus ochraceus [39]): 10
Ratio (Aspergillus fumigatus [40]): 10
Ratio (Penicillium ochrochloron [41]): 10
Ratio (Candida albicans [42]): 10
